Series [1] in a line: Inhibition of pro-inflammatory cytokine IL5 production in ovalbumin-stimulated BALB/c mouse TH2 cells after 48 hrs by sandwich-ELISA. The series is classed as functional, cell-based. The settings on record: TH2, 48 h. The gist of the method:
(§1)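 Splenocytes from female Balb-C mice (6-8 weeks) immunized subcutaneously weekly for four weeks with 25 µg OVA adsorbed to 1 mg alum in PBS. Cells in RPMI-1640 at 1.3 × 10^6 cells/mL, given compound in DMSO plus OVA allergen; DMSO and DMSO+OVA replicate wells as controls. After 48 h incubation, supernatant cytokine measured by colorimetric sandwich ELISA.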
(In general: An ELISA detects its analyte on a solid surface through an enzyme-linked reagent.)

A short description of series [2]: Inhibition of pro-inflammatory cytokine IL13 production in ovalbumin-stimulated BALB/c mouse TH2 cells after 48 hrs by sandwich-ELISA. The series is classed as functional, cell-based. The settings on record: TH2, 48 h. The gist of the method: as §1
Series [3] can be described thus: Cytotoxicity against BALB/c mouse TH2 cells after 48 hrs by Trypan blue assay. The series is classed as cell-based. The settings on record: read-out: LD50. In outline: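 Splenocytes from OVA/alum-immunized female Balb-C mice (6-8 weeks) in RPMI-1640 at 1.3 × 10^6 cells/mL, exposed to compound in DMSO with OVA allergen for 48 h. Adherent cells stained with trypan blue and counted visually on a hemocytometer to assess viability.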

A short description of series [4]: Inhibition of pro-inflammatory cytokine IL5 production in ovalbumin-stimulated BALB/c mouse TH2 cells at 5 nM after 48 hrs by sandwich-ELISA relative to control. In kind it is functional. On the set-up: scale not given: the % may be the effect or the level left. The gist of the method: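 Splenocytes from female BALB/c mice (6-8 weeks) were used, taken after weekly subcutaneous immunisation for 4 weeks with 25 µg OVA on 1 mg alum in PBS. Cells were held at 1.3 × 10^6 cells/mL in RPMI-1640 and given compound in DMSO plus OVA for 48 h. Controls were DMSO ± OVA wells. Supernatant IL-5 was read by colorimetric sandwich ELISA.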

Series [5] is described as follows: Inhibition of pro-inflammatory cytokine IL1 production in ovalbumin-stimulated BALB/c mouse APC at 10 nM after 48 hrs by sandwich-ELISA relative to control. In kind it is functional. On the set-up: scale not given: the % may be the effect or the level left. In outline: as §1
Series [6] in a line: Inhibition of pro-inflammatory cytokine TNFalpha production in ovalbumin-stimulated BALB/c mouse APC at 10 nM after 48 hrs by sandwich-ELISA relative to control. The series is classed as functional. On the set-up: scale not given: the % may be the effect or the level left. The gist of the method:
as §1

Series [7] in a line: Therapeutic index, ratio of LD50 for BALB/c mouse TH2 cells to IC50 for pro-inflammatory cytokine production in BALB/c mouse TH2 cells. The series is classed as cell-based. The settings on record: read-out: TI. The gist of the method:
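Splenocytes came from OVA/alum-immunised female BALB/c mice (25 µg OVA s.c. weekly for 4 weeks) and were held at 1.3 × 10^6 cells/mL in RPMI-1640. They were exposed to compound in DMSO with OVA for 48 h, with DMSO ± OVA control wells. Cytokines in the supernatant were measured by sandwich ELISA. Viability of adherent cells was scored by trypan blue hemocytometer counting.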

Where only a bound is given, the exact number is not on record here.

As a reminder, the IC50 is the midpoint of a concentration-inhibition curve. For the compound `CCCC[C@H]1C(=O)O[C@H](C)[C@H](NC(=O)c2cccc(NC=O)c2O)C(=O)O[C@@H](C)[C@@H]1OC(=O)c1ccccc1` [SPLENOCIN E], the figures for the IC50 in series [1] and in series [2] were 16.6 nM and 15.9 nM, respectively. The CC50 at 48 h in series [3] was over 570 nM.
For `C[C@@H]1OC(=O)[C@@H](NC(=O)c2cccc(NC=O)c2O)[C@@H](C)OC(=O)[C@H](Cc2ccccc2)[C@H]1OC(=O)c1ccccc1` [SPLENOCIN I], in that order: 15.8 nM, 15.2 nM and over 540 nM.
As for `C[C@@H]1C[C@H]2[C@@H]3CCC4=CC(=O)C=C[C@]4(C)[C@@]3(F)[C@@H](O)C[C@]2(C)[C@@]1(O)C(=O)CO` [DEXAMETHASONE], the IC50 in series [1] and in series [2] was 5 nM throughout. The compound also gave an Activity in series [4] of over 80%. Besides, in series [3], the CC50 at 48 h is over 7100 nM.
As for `CCCCCC[C@H]1C(=O)O[C@H](C)[C@H](NC(=O)c2cccc(NC=O)c2O)C(=O)O[C@@H](C)[C@@H]1OC(=O)c1ccccc1` [SPLENOCIN G], the Activity worked out at 85% in series [5] and 75% in series [6]. In addition, the IC50 was 5 nM in series [1] and 5.2 nM in series [2]. In series [3], the CC50 at 48 h was over 550 nM.
Consider `C[C@@H]1OC(=O)[C@@H](NC(=O)c2cccc(NC=O)c2O)[C@@H](C)OC(=O)[C@H](Cc2ccccc2)[C@H]1O` [SPLENOCIN J], for which the results for the IC50 in series [1] and in series [2] were 1020 nM and 826 nM, respectively. Further, the CC50 at 48 h in series [3] was over 6000 nM.
`CC[C@H]1C(=O)O[C@H](C)[C@H](NC(=O)c2cccc(NC=O)c2O)C(=O)O[C@@H](C)[C@@H]1OC(=O)c1ccccc1` [SPLENOCIN D]: the IC50 in series [1] came to 47.9 nM; in series [2] it was 43.7 nM. The CC50 at 48 h in series [3] was over 550 nM.
On the same counts, the results for `CCCCC(C)C[C@H]1C(=O)O[C@H](C)[C@H](NC(=O)c2cccc(NC=O)c2O)C(=O)O[C@@H](C)[C@@H]1OC(=O)c1ccccc1` (some centres undefined) [SPLENOCIN H] are 4.3 nM, 5.1 nM and over 1600 nM.
With `CC(C)C(=O)O[C@H]1[C@H](C)OC(=O)[C@@H](NC(=O)c2cccc(NC=O)c2O)[C@@H](C)OC(=O)[C@@H]1Cc1ccccc1` [SPLENOCIN B], in series [7], the selectivity ratio is over 500. Also, the figures for the Activity in series [5], in series [6] and in series [4] were 85%, 75% and over 80%, respectively. For the same compound, the figures for the IC50 in series [1] and in series [2] were 1.8 nM and 1.6 nM, respectively. For the same compound, the CC50 at 48 h in series [3] was over 1700 nM.
`CCCCC[C@H]1C(=O)O[C@H](C)[C@H](NC(=O)c2cccc(NC=O)c2O)C(=O)O[C@@H](C)[C@@H]1OC(=O)c1ccccc1` [SPLENOCIN F]: the IC50 in series [1] came to 9.4 nM; in series [2], 6.8 nM. In series [3], the CC50 at 48 h is over 560 nM.
In series [1], `CC(=O)O[C@H]1[C@H](C)OC(=O)[C@@H](NC(=O)c2cccc(NC=O)c2O)[C@@H](C)OC(=O)[C@@H]1Cc1ccccc1` [SPLENOCIN A] yielded an IC50 of 3.1 nM. Moreover, the CC50 at 48 h in series [3] was over 1800 nM.
Regarding `CCC(C)C(=O)O[C@H]1[C@H](C)OC(=O)[C@@H](NC(=O)c2cccc(NC=O)c2O)[C@@H](C)OC(=O)[C@@H]1Cc1ccccc1` (some centres undefined) [SPLENOCIN C], the IC50 in series [1] was determined as 6.7 nM; in series [2] it was 7.3 nM. Also, the CC50 at 48 h in series [3] was over 560 nM.

The values above are taken from ChEMBL document CHEMBL1153431, “Potent inhibitors of pro-inflammatory cytokine production produced by a marine-derived bacterium” (J Med Chem, 2009).
